# Data taken from PubChem BioAssay AID492966 (Southern Research Specialized Biocontainment Screening …, 2010).
# Activity calls are given as the source filed them.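 The calls were made as follows: active = compounds that block at least half of the virus-caused cell damage; inactive = the rest.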
# Test system: HEp-2 RSV Long CPE inhibition, luminescence
# Test: RSV cytopathic effect inhibition in HEp-2, dose response, cell-based, RSV Long, luminescence, synthesized compounds, set 3 (AID 492966)
# Summary of the method: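 Test system: RSV Long-infected HEp-2 cells; Dosing: 8 doses, 1:2 steps, 0.39–50 µM, 0.5% DMSO; Timing: 6 days at 37 °C; Evaluation: % CPE inhibition and IC50 from bounded 4-parameter fit; Detection: luminescence-based cytopathic effect measurement; Replicates: triplicate wells; Also added: RSV Long, MOI 0.45.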
row,Compound,IC50
1,Cc1ccccc1NC(=O)[C@@H]1CCCN1S(=O)(=O)c1cccc2cccnc12,16.5 µM
2,O=C(Nc1ccc(Cl)cc1Cl)[C@@H]1CCCN1S(=O)(=O)c1cccc2cccnc12,> 50 µM (inactive)
3,Cc1ccc(NC(=O)[C@@H]2CCCN2S(=O)(=O)c2cccc3cccnc23)cc1,> 50 µM (inactive)
